Source: ChEMBL document CHEMBL1821639, “Exploring Left-Hand-Side substitutions in the benzoxazinone series of 4-amino-piperidine bacterial type IIa topoisomerase inhibitors” (Bioorg Med Chem Lett, 2011)
pIC50: −log10 of the molar value. ≈ marks a conversion by molar mass, not a printed value.

Key:
[1] = Lipophilicity, log D of the compound by shake flask method using LC-MS analysis; format: physicochemical; settings: octanol/water
In short: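 Shake-flask partitioning, experimental, with LC–MS quantitation.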

Staphylococcus aureus = assay: Antibacterial activity against Staphylococcus aureus after 24 hrs by CLSI method; format: functional
In short: (§1)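 Broth dilution per CLSI; compounds in DMSO, 10 doubling dilutions. Organisms grown overnight on agar, suspended in suitable liquid medium to 0.5 McFarland, then diluted 1 in 10 for final inoculum.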

Streptococcus pneumoniae = assay: Antibacterial activity against Streptococcus pneumoniae after 24 hrs by CLSI method; format: functional; in short: as §1
Streptococcus pyogenes = assay: Antibacterial activity against Streptococcus pyogenes after 24 hrs by CLSI method; format: functional; in short: as §1
Haemophilus influenzae = assay: Antibacterial activity against Haemophilus influenzae after 24 hrs by CLSI method; format: functional; in short: as §1
Moraxella catarrhalis = assay: Antibacterial activity against Moraxella catarrhalis after 24 hrs by CLSI method; format: functional; in short: as §1
Pseudomonas aeruginosa = assay: Antibacterial activity against Pseudomonas aeruginosa after 24 hrs by CLSI method; format: functional; in short: as §1
Escherichia coli [2] = assay: Antibacterial activity against Escherichia coli after 24 hrs by CLSI method; format: functional; in short: as §1
Escherichia coli [3] = assay: Antibacterial activity against TolC-deficient Escherichia coli after 24 hrs by CLSI method; format: functional; in short: as §1
Klebsiella pneumoniae = assay: Antibacterial activity against Klebsiella pneumoniae after 24 hrs by CLSI method; format: functional; in short: as §1
[4] = Inhibition of ParC in reconstituted Escherichia coli ParC/ParE assessed as ParE ATPase activity after 24 hrs by ammonium molybdate/malachite green method
[5] = Inhibition of Escherichia coli DNA gyrase supercoiling activity
[6] = target: Voltage-gated inwardly rectifying potassium channel KCNH2 (Homo sapiens, UniProt Q12809); assay: Inhibition of human ERG by electrophysiological assay
Chain of Voltage-gated inwardly rectifying potassium channel KCNH2 (Q12809 whole entry): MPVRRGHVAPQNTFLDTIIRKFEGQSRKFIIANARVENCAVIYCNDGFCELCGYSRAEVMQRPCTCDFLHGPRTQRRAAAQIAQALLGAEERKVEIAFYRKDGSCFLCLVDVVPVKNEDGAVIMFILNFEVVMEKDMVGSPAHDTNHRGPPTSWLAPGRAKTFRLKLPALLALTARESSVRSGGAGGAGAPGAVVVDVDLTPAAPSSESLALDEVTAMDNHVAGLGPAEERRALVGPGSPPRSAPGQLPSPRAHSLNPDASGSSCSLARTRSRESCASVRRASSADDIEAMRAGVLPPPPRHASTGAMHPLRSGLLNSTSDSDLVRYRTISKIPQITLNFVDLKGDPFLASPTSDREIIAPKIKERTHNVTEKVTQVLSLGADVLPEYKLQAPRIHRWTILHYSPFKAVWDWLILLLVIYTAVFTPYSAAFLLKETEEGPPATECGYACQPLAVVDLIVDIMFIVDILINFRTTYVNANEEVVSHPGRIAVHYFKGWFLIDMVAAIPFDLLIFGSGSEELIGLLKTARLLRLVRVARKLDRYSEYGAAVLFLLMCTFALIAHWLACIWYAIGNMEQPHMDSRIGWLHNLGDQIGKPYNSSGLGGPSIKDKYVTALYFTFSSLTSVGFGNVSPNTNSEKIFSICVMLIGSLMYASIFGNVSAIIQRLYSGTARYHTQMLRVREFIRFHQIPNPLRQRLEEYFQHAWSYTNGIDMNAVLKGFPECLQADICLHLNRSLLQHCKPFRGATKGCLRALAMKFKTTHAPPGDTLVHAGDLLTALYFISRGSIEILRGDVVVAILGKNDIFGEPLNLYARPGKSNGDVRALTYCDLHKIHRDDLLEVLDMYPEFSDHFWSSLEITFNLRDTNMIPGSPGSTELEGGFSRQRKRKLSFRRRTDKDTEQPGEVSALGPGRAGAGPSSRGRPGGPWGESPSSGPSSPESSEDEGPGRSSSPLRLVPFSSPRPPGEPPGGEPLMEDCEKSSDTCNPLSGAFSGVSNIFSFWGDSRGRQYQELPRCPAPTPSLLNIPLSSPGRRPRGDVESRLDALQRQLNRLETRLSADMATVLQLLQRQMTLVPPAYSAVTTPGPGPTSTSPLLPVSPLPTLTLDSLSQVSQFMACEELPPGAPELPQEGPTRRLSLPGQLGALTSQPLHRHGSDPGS

Row | Structure (SMILES) | logD [1] | MIC (Staphylococcus aureus) | MIC (Streptococcus pneumoniae) | MIC (Streptococcus pyogenes) | MIC (Haemophilus influenzae) | MIC (Moraxella catarrhalis) | MIC (Pseudomonas aeruginosa) | MIC (Escherichia coli [2]) | MIC (Escherichia coli [3]) | MIC (Klebsiella pneumoniae) | pIC50 [4] | pIC50 [5] | pIC50 [6]
1 | O=C1COc2ccc(CNC3CCN(CCN4C(=O)COc5ccc(C(=O)O)cc54)CC3)nc2N1 | -1.6 | > 13.5 µM | > 13.5 µM | > 13.5 µM | > 13.5 µM | > 13.5 µM | > 13.5 µM | > 13.5 µM | > 12.7 µM | > 13.5 µM | 5.33 |  | 
2 | O=C1COc2ccc(CNC3CCN(CCN4C(=O)COc5ccc(Br)cc54)CC3)nc2N1 | 1.4 | 0.1 µM (≈ 0.0516 µg/mL) | 0.3 µM (≈ 0.155 µg/mL) |  | 0.1 µM (≈ 0.0516 µg/mL) | < 0.015 µM | 7.7 µM (≈ 3.98 µg/mL) | 0.5 µM (≈ 0.258 µg/mL) | < 0.02 µM | 3.9 µM (≈ 2.01 µg/mL) | 7.74 |  | 
3 | COc1ccc2c(c1)N(CCN1CCC(NCc3ccc4c(n3)NC(=O)CO4)CC1)C(=O)CO2 | 0.9 | 0.3 µM (≈ 0.14 µg/mL) | 1.1 µM (≈ 0.514 µg/mL) |  | 0.1 µM (≈ 0.0468 µg/mL) | 0.1 µM (≈ 0.0468 µg/mL) | 8.6 µM (≈ 4.02 µg/mL) | 0.5 µM (≈ 0.234 µg/mL) | 0.1 µM (≈ 0.0468 µg/mL) |  |  | 8.30 | 
4 | O=C1COc2ccc(CNC3CCN(CCN4C(=O)COc5ccc(NC(=O)C(F)(F)F)cc54)CC3)nc2N1 | 0.2 | > 16.1 µM | > 16.1 µM | > 16.1 µM | 16.1 µM (≈ 8.83 µg/mL) | 16.1 µM (≈ 8.83 µg/mL) | > 16.1 µM | > 16.1 µM | 8.1 µM (≈ 4.44 µg/mL) | > 16.1 µM |  |  | < 4.00
5 | CC(=O)c1ccc2c(c1)N(CCN1CCC(NCc3ccc4c(n3)NC(=O)CO4)CC1)C(=O)CO2 | 0.4 | 1 µM (≈ 0.48 µg/mL) | 2.1 µM (≈ 1.01 µg/mL) | 1 µM (≈ 0.48 µg/mL) | 0.3 µM (≈ 0.144 µg/mL) | 0.3 µM (≈ 0.144 µg/mL) | 16.7 µM (≈ 8.01 µg/mL) | 2.1 µM (≈ 1.01 µg/mL) | 0.1 µM (≈ 0.048 µg/mL) |  |  |  | 
6 | CCS(=O)(=O)c1ccc2c(c1)N(CCN1CCC(NCc3ccc4c(n3)NC(=O)CO4)CC1)C(=O)CO2 | -0.1 | > 15.1 µM | > 15.1 µM | 15.1 µM (≈ 8 µg/mL) | 7.6 µM (≈ 4.03 µg/mL) | 7.6 µM (≈ 4.03 µg/mL) | > 15.1 µM | > 15.1 µM | 1.9 µM (≈ 1.01 µg/mL) |  |  |  | 
7 | CS(=O)(=O)c1ccc2c(c1)N(CCN1CCC(NCc3ccc4c(n3)NC(=O)CO4)CC1)C(=O)CO2 | -0.5 | > 15.5 µM | 15.5 µM (≈ 7.99 µg/mL) | 15.5 µM (≈ 7.99 µg/mL) | 3.9 µM (≈ 2.01 µg/mL) | 3.9 µM (≈ 2.01 µg/mL) | > 15.5 µM | > 15.5 µM | 1 µM (≈ 0.516 µg/mL) |  |  |  | 
8 | N#Cc1ccc2c(c1)N(CCN1CCC(NCc3ccc4c(n3)NC(=O)CO4)CC1)C(=O)CO2 | 0.2 | 0.3 µM (≈ 0.139 µg/mL) | 0.8 µM (≈ 0.37 µg/mL) | 0.3 µM (≈ 0.139 µg/mL) | 0.1 µM (≈ 0.0463 µg/mL) |  | 3.8 µM (≈ 1.76 µg/mL) | 0.5 µM (≈ 0.231 µg/mL) | < 0.02 µM | 4.3 µM (≈ 1.99 µg/mL) | 7.44 | 8.49 | 
9 | O=C1COc2ccc(CNC3CCN(CCN4C(=O)COc5ccc(-n6cnnn6)cc54)CC3)nc2N1 | -0.8 | > 10.9 µM | > 10.9 µM | > 10.9 µM | > 10.9 µM | > 10.9 µM | > 10.9 µM | > 10.9 µM | > 10.9 µM | > 10.9 µM | 6.45 |  | < 4.00
10 | O=C1COc2ccc(CNC3CCN(CCN4C(=O)COc5ccc([N+](=O)[O-])cc54)CC3)nc2N1 |  | 0.3 µM (≈ 0.145 µg/mL) | 0.5 µM (≈ 0.241 µg/mL) | 0.3 µM (≈ 0.145 µg/mL) | 0.1 µM (≈ 0.0482 µg/mL) |  | 5.9 µM (≈ 2.85 µg/mL) | 0.5 µM (≈ 0.241 µg/mL) | < 0.02 µM |  |  |  | 
11 | O=C1COc2ccc(CNC3CCN(CCN4C(=O)COc5ccc(F)cc54)CC3)nc2N1 | 0.9 | 0.6 µM (≈ 0.273 µg/mL) | 1.1 µM (≈ 0.501 µg/mL) | 0.5 µM (≈ 0.228 µg/mL) | 0.1 µM (≈ 0.0455 µg/mL) |  | 6.2 µM (≈ 2.82 µg/mL) | 0.6 µM (≈ 0.273 µg/mL) | 0.1 µM (≈ 0.0455 µg/mL) |  |  |  | 
12 | O=C1COc2ccc(CNC3CCN(CCN4C(=O)COc5ccc(-c6ccco6)cc54)CC3)nc2N1 | 2.2 | 0.5 µM (≈ 0.252 µg/mL) | 0.5 µM (≈ 0.252 µg/mL) | 2 µM (≈ 1.01 µg/mL) | 0.3 µM (≈ 0.151 µg/mL) | 0.06 µM (≈ 0.0302 µg/mL) | 15.9 µM (≈ 8.01 µg/mL) | 2 µM (≈ 1.01 µg/mL) | 0.06 µM (≈ 0.0302 µg/mL) | 15.9 µM (≈ 8.01 µg/mL) | 7.74 |  | 
13 | CC(O)c1ccc2c(c1)N(CCN1CCC(NCc3ccc4c(n3)NC(=O)CO4)CC1)C(=O)CO2 (configuration not stated) | 0.3 | > 16.6 µM | > 16.6 µM | > 16.6 µM | 4.2 µM (≈ 2.02 µg/mL) | > 16.6 µM | > 16.6 µM | > 16.6 µM | 1.1 µM (≈ 0.53 µg/mL) | > 16.6 µM |  |  | 
14 | CN(C)S(=O)(=O)c1ccc2c(c1)N(CCN1CCC(NCc3ccc4c(n3)NC(=O)CO4)CC1)C(=O)CO2 | 0.2 | > 14.6 µM | > 14.6 µM | > 14.6 µM | 14.7 µM (≈ 8.01 µg/mL) | > 14.6 µM | > 14.6 µM | > 14.6 µM | 7.3 µM (≈ 3.98 µg/mL) |  |  |  | 
15 | O=C1COc2ccc(CNC3CCN(CCN4C(=O)COc5ccc(O)cc54)CC3)nc2N1 | 0.5 | 17.7 µM (≈ 8.03 µg/mL) | 8.8 µM (≈ 3.99 µg/mL) | 1.1 µM (≈ 0.499 µg/mL) | 0.3 µM (≈ 0.136 µg/mL) | 0.1 µM (≈ 0.0453 µg/mL) | 17.7 µM (≈ 8.03 µg/mL) | 4.4 µM (≈ 2 µg/mL) | 0.1 µM (≈ 0.0453 µg/mL) | > 17.7 µM | 7.44 |  | 
16 | O=C1COc2ccc(CNC3CCN(CCN4C(=O)COc5ccc(OC(F)(F)F)cc54)CC3)nc2N1 | 1.8 | 1 µM (≈ 0.521 µg/mL) | 1 µM (≈ 0.521 µg/mL) | 1 µM (≈ 0.521 µg/mL) | 0.1 µM (≈ 0.0521 µg/mL) | 0.1 µM (≈ 0.0521 µg/mL) | 15.3 µM (≈ 7.98 µg/mL) | 3.8 µM (≈ 1.98 µg/mL) | 0.1 µM (≈ 0.0521 µg/mL) |  |  |  | 
17 | COC(=O)c1ccc2c(c1)N(CCN1CCC(NCc3ccc4c(n3)NC(=O)CO4)CC1)C(=O)CO2 | 0.8 | 1 µM (≈ 0.496 µg/mL) | 8.1 µM (≈ 4.01 µg/mL) | 2 µM (≈ 0.991 µg/mL) | 0.5 µM (≈ 0.248 µg/mL) | 0.1 µM (≈ 0.0496 µg/mL) | > 16.1 µM | 4 µM (≈ 1.98 µg/mL) | 0.1 µM (≈ 0.0496 µg/mL) | 16.1 µM (≈ 7.98 µg/mL) | 7.11 |  | 
18 | O=C1COc2ccc(CNC3CCN(CCN4C(=O)COc5ccc(Cl)cc54)CC3)nc2N1 | 1.3 | 0.3 µM (≈ 0.142 µg/mL) | 0.5 µM (≈ 0.236 µg/mL) | 0.5 µM (≈ 0.236 µg/mL) | 0.1 µM (≈ 0.0472 µg/mL) | 0.1 µM (≈ 0.0472 µg/mL) | 4.2 µM (≈ 1.98 µg/mL) | 0.5 µM (≈ 0.236 µg/mL) | < 0.02 µM |  | 7.64 |  | 
